Source: ChEMBL document CHEMBL2202989, “New adamantane phenylalkylamines with σ-receptor binding affinity and anticancer activity, associated with putative antagonism of neuropathic pain” (J Med Chem, 2012)
The source made the active and inactive calls. No cut-off for these calls is given here.

Legend:
IGROV-1 [1] = assay: Cell cycle arrest in human IGROV1 cells assessed as accumulation at >G2/M phase at 5 uM after 24 hrs using propidium iodide staining by FACS analysis (reference value: 21 %); format: functional
Summary of the method: (§1)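 Cells were plated 24 h before treatment and exposed for 24 h at final 0.5, 5, 15 and 50 μM in 0.5% DMSO, against vehicle-treated controls. Cells were then trypsinised and fixed in cold ethanol for 3 h at 4 °C. They were stained in a mix of RNase (200 μg/mL) and PI (1 mg/mL) for 45 min at room temperature in the dark. Flow cytometry used 488 nm excitation and 10 000 gated cells. Phase percentages were assigned from DNA content.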

PC-3 [2] = assay: Cell cycle arrest in human PC3 cells assessed as accumulation at sub G1 phase at 50 uM after 24 hrs using propidium iodide staining by FACS analysis (reference value: 4 %); format: functional
OVCAR-5 = assay: Antitumor activity against human OVCAR5 cells xenografted in SCID mouse assessed as axillary metastasis at 55 mg/kg, ip administered 5 consecutive days in a week for two cycles measured after 2 cycles relative to control; format: functional; conditions: OVCAR-5, ip, route intraperitoneal, read-out: TGI
Summary of the method: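 SCID mice carried OVCAR5 xenografts (10^6 cells per inoculum), 16 mice (32 tumors) per group, with ip dosing in 5% Tween 80 from a tumor volume of about 100 mm3. Caliper volume was measured twice weekly and %ΔT/ΔC derived. At termination, primary tumors were weighed and secondary metastases were scored at axillary and bone sites (n = 7−8). Two-tailed t test.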

[3] = Growth inhibition of human MSC cells after 48 hrs by SRB assay; format: cell-based
Summary of the method: (§2)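 Cells grown in RPMI 1640 with 5% heat-inactivated FCS, 2 mM L-glutamine and antibiotics, 37 °C, 5% CO2. Seeded at 3500–30000 cells/well and left 24 h before dosing. DMSO solutions added at 10-fold dilutions from 100 to 0.01 μM for 48 h. Cells TCA-fixed and SRB-stained, absorbance read at 540 nm; GI50 derived against the time-zero plate.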

IGROV-1 [4] = assay: Induction of apoptosis in human IGROV1 cells assessed as late apoptosis at 50 uM using annexin V/7-AAD by FACS analysis (reference value: 5 %); format: functional
IGROV-1 [5] = assay: Cell cycle arrest in human IGROV1 cells assessed as accumulation at >G2/M phase at 0.5 uM after 24 hrs using propidium iodide staining by FACS analysis (reference value: 21 %); format: functional; summary of the method: as §1
PC-3 [6] = assay: Cell cycle arrest in human PC3 cells assessed as accumulation at G1 phase at 0.5 uM after 24 hrs using propidium iodide staining by FACS analysis (reference value: 36 %); format: functional
BXPC-3 [7] = assay: Cell cycle arrest in human BxPC3 cells assessed as accumulation at sub G1 phase at 0.5 uM after 24 hrs using propidium iodide staining by FACS analysis (reference value: 9 %); format: functional; summary of the method: as §1
PC-3 [8] = assay: Induction of apoptosis in human PC3 cells assessed as total apoptotic death at 50 uM using annexin V/7-AAD by FACS analysis (reference value: 8 %); format: functional
Summary of the method: (§3)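 Cells plated 24 h before treatment, then exposed 24 h to 0.5, 5, 15 or 50 μM compound (final DMSO 0.5%); vehicle controls included. Cells scraped and stained with annexin V-FITC and 7-AAD for 15 min on ice in the dark. Flow cytometry with 488 nm excitation, 10,000 gated cells. Early apoptosis was annexin V+/7-AAD−, late was annexin V+/7-AAD+.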

PC-3 [9] = assay: Induction of apoptosis in human PC3 cells assessed as cleaved caspase3 containing cells at 5 uM by antibody-based FACS analysis (reference value: 3.2 %); format: functional
BXPC-3 [10] = assay: Induction of apoptosis in human BxPC3 cells assessed as early apoptosis at 50 uM using annexin V/7-AAD by FACS analysis (reference value: 9 %); format: functional
IGROV-1 [11] = assay: Cell cycle arrest in human IGROV1 cells assessed as accumulation at G2 phase at 15 uM after 24 hrs using propidium iodide staining by FACS analysis (reference value: 19 %); format: functional
IGROV-1 [12] = assay: Growth inhibition of human IGROV1 cells after 48 hrs by SRB assay; format: functional; conditions: IGROV-1, 48 h; summary of the method: as §2
BXPC-3 [13] = assay: Induction of apoptosis in human BxPC3 cells assessed as total apoptotic death at 0.5 uM using annexin V/7-AAD by FACS analysis (reference value: 18 %); format: functional; summary of the method: as §3
HL-60(TB) = assay: Growth inhibition of human HL-60(TB) cells after 48 hrs by SRB assay; format: functional; conditions: HL-60, 48 h
Summary of the method: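 Cells kept in RPMI 1640 with 5% FCS at 37 °C, 5% CO2, and seeded 24 h before dosing. Compound given from DMSO at 10-fold dilutions, 100 to 0.01 μM, for 48 h. Cells fixed with TCA, stained with SRB, absorbance read at 540 nm. GI50 taken from a time-zero plate.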

PC-3 [14] = assay: Growth inhibition of human PC3 cells after 48 hrs by SRB assay; format: functional; conditions: PC-3, 48 h; summary of the method: as §2
IGROV-1 [15] = assay: Induction of apoptosis in human IGROV1 cells assessed as total apoptotic death at 15 uM using annexin V/7-AAD by FACS analysis (reference value: 13 %); format: functional; summary of the method: as §3
BXPC-3 [16] = assay: Induction of apoptosis in human BxPC3 cells assessed as early apoptosis at 5 uM using annexin V/7-AAD by FACS analysis (reference value: 9 %); format: functional
BXPC-3 [17] = assay: Antitumor activity against human BxPC3 cells xenografted in SCID mouse assessed as tumor growth inhibition at 45 mg/kg, ip administered 3 consecutives days per week for three cycles measured after 3 cycles relative to control; format: functional; conditions: BXPC-3, ip, route intraperitoneal, read-out: TGI
Summary of the method: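 BxPC3 xenografts were grown in SCID mice from inocula of 10^6 exponentially growing cells, with 10 mice (20 tumors) per group. Treatment started ip once tumors averaged about 100 mm3. The test agent was given in 5% Tween 80 and gemcitabine in water for injection. Tumor volume was measured by caliper twice weekly and %ΔT/ΔC was computed; two-tailed Student's t test.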

PC-3 [18] = assay: Induction of apoptosis in human PC3 cells assessed as total apoptotic death at 15 uM using annexin V/7-AAD by FACS analysis (reference value: 8 %); format: functional; summary of the method: as §3
Mus musculus = assay: Analgesic activity in CD1 mouse neuropathic pain model assessed as reduction in paw licking time at 100 mg/kg, po administered 1 hr prior to formalin challenge in presence of paclitaxel; format: functional, organism-based; parameters: dose 100 mg/kg
Summary of the method: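 CD1 male mice (34−40 g), free access to food and water, were given paclitaxel 6 mg/kg ip once in saline on day 0. On day 14 the test compound was given orally 1 h before formalin was injected into the hind paw. Time spent licking and biting the injected paw and leg was recorded at 0−5 and 35−40 min after formalin.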

IGROV-1 [19] = assay: Cell cycle arrest in human IGROV1 cells assessed as accumulation at sub G1 phase at 0.5 uM after 24 hrs using propidium iodide staining by FACS analysis (reference value: 4 %); format: functional
PC-3 [20] = assay: Induction of apoptosis in human PC3 cells assessed as cleaved caspase3 containing cells at 0.5 uM by antibody-based FACS analysis (reference value: 3.2 %); format: functional
[21] = read-out: LC50 (the source's name)

CN1CCN(CCCc2ccc(C(c3ccccc3)C34CC5CC(CC(C5)C3)C4)cc2)CC1 (centres undefined)
Activity (IGROV-1 [1]): 20%
Activity (PC-3 [2]): 12%
inhibition in vivo at 55 mg/kg (OVCAR-5): 25%
TGI [3]: 30900 nM
Activity (IGROV-1 [4]): 25%
Activity (IGROV-1 [5]): 20%
Activity (PC-3 [6]): 34%
Activity (BXPC-3 [7]): 11%
Activity (PC-3 [8]): 23%
Activity (PC-3 [9]): 2%
Activity (BXPC-3 [10]): 2%
Activity (IGROV-1 [11]): 27%
GI50 (IGROV-1 [12]): 4540 nM
TGI (IGROV-1 [12]): 11900 nM
CC50 (IGROV-1 [12]; [21]): 74.8 nM
Activity (BXPC-3 [13]): 17%
GI50 (HL-60(TB)): 4.02 nM
TGI (HL-60(TB)): 7.88 nM
CC50 (HL-60(TB); [21]): 100 nM
GI50 (PC-3 [14]): 3430 nM
TGI (PC-3 [14]): 6720 nM
CC50 (PC-3 [14]; [21]): 10 nM
Activity (IGROV-1 [15]): 57%
Activity (BXPC-3 [16]): 11%
inhibition in vivo at 45 mg/kg (BXPC-3 [17]): 37.2%
Activity (PC-3 [18]): 16%
Activity (Mus musculus): Active
Activity (IGROV-1 [19]): 4%
Activity (PC-3 [20]): 1.7%
